The test system of experiment [1] is CNE-2. Briefly: Induction of apoptosis in human CNE2 cells assessed as early apoptotic cells level at 10 uM incubated for 24 hrs by Annexin V-FITC/PI dual staining based flow cytometry (reference value: 3.56%). Type of experiment: functional. A digest of the protocol:
(§1)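 CNE2 and SMMC-7721 cells were treated for 24 h at 0, 5, 10 or 30 µM, or at 0, 10, 20 or 50 µM depending on compound. Cells were stained with Annexin V-FITC/propidium iodide and quantified by flow cytometry. Apoptotic cells were counted as AV+/PI− (lower right) plus AV+/PI+ (upper right) quadrants.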
On the technique in general: In flow cytometry, cells or beads pass a laser one at a time.

In experiment [2] the test system is SMMC-7721. Briefly: Induction of cell cycle arrest in human SMMC7721 cells assessed as accumulation at G2/M phase at 5 uM incubated for 24 hrs by propidium iodide staining based flow cytometry (reference value: 18.4%). Type of experiment: functional.
The test system of experiment [3] is CNE-2. Put plainly: Induction of cell cycle arrest in human CNE2 cells assessed as accumulation at S phase at 10 uM incubated for 24 hrs by propidium iodide staining based flow cytometry (reference value: 10.3%). Type of experiment: functional.
The test system of experiment [4] is SMMC-7721. Briefly: Induction of apoptosis in human SMMC7721 cells assessed as early apoptotic cells level at 30 uM incubated for 24 hrs by Annexin V-FITC/PI dual staining based flow cytometry (reference value: 1.36%). Type of experiment: functional. The procedure, abridged:
as §1

For experiment [5], the system named is SMMC-7721. Briefly: Induction of apoptosis in human SMMC7721 cells assessed as late apoptotic cells level at 30 uM incubated for 24 hrs by Annexin V-FITC/PI dual staining based flow cytometry (reference value: 0.88%). The format is functional. A digest of the protocol:
as §1

Experiment [6] relates to CNE-2. Put plainly: Induction of cell cycle arrest in human CNE2 cells assessed as accumulation at G0-G1 phase at 10 uM incubated for 24 hrs by propidium iodide staining based flow cytometry (reference value: 69.3%). The format is functional.
Experiment [7] concerns CNE-2. Put plainly: Induction of apoptosis in human CNE2 cells assessed as necrotic cells level at 5 uM incubated for 24 hrs by Annexin V-FITC/PI dual staining based flow cytometry (reference value: 3.43%). The format is functional. A digest of the protocol:
as §1

Experiment [8] deals with CNE-2. Put plainly: Induction of cell cycle arrest in human CNE2 cells assessed as accumulation at G2/M phase at 10 uM incubated for 24 hrs by propidium iodide staining based flow cytometry (reference value: 19.8%). The format is functional.
For experiment [9], the system named is SMMC-7721. Briefly: Induction of apoptosis in human SMMC7721 cells assessed as viable cells level at 10 uM incubated for 24 hrs by Annexin V-FITC/PI dual staining based flow cytometry (reference value: 95.3%). The format is functional. A digest of the protocol:
as §1

Experiment [10] relates to CNE-2. Briefly: Induction of cell cycle arrest in human CNE2 cells assessed as accumulation at subG1 phase at 10 uM incubated for 24 hrs by propidium iodide staining based flow cytometry (reference value: 0.55%). Type of experiment: functional.
Experiment [11] has as its system CNE-2. Briefly: Induction of apoptosis in human CNE2 cells assessed as viable cells level at 5 uM incubated for 24 hrs by Annexin V-FITC/PI dual staining based flow cytometry (reference value: 91.6%). The format is functional. A digest of the protocol:
as §1

Experiment [12] deals with SMMC-7721. Put plainly: Induction of cell cycle arrest in human SMMC7721 cells assessed as accumulation at S phase at 5 uM incubated for 24 hrs by propidium iodide staining based flow cytometry (reference value: 17.2%). Type of experiment: functional.
The test system of experiment [13] is CNE-2. Put plainly: Induction of apoptosis in human CNE2 cells assessed as early apoptotic cells level at 5 uM incubated for 24 hrs by Annexin V-FITC/PI dual staining based flow cytometry (reference value: 3.56%). Type of experiment: functional. A digest of the protocol: as §1
Experiment [14] concerns SMMC-7721. Put plainly: Induction of cell cycle arrest in human SMMC7721 cells assessed as accumulation at G2/M phase incubated for 24 hrs by propidium iodide staining based flow cytometry. Type of experiment: functional.
Experiment [15] has as its system CNE-2. Briefly: Anticancer activity against human CNE2 cells assessed as reduction in cell viability incubated for 48 hrs MTT assay. The format is functional, cell-based. Particulars: CNE-2, 48 h. The procedure, abridged: (§2)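 MTT assay on human hepatocarcinoma SMMC-7721, lung carcinoma A549 and nasopharyngeal carcinoma CNE2 cells, with matrine as comparator and cisplatin as positive control. IC50 is the concentration that lowers optical density of treated cells by 50% versus untreated cells, given as the mean ± SD of three experiments.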
(In general: Tetrazolium assays rely on reduction of a dye to a coloured formazan, in cell work by metabolically active cells.)

Experiment [16] concerns SMMC-7721. Briefly: Induction of apoptosis in human SMMC7721 cells assessed as viable cells level at 30 uM incubated for 24 hrs by Annexin V-FITC/PI dual staining based flow cytometry (reference value: 95.3%). The format is functional. A digest of the protocol: as §1
Experiment [17] deals with SMMC-7721. Put plainly: Induction of cell cycle arrest in human SMMC7721 cells assessed as accumulation at G0-G1 phase at 5 uM incubated for 24 hrs by propidium iodide staining based flow cytometry (reference value: 64.1%). The format is functional.
Experiment [18] relates to SMMC-7721. Put plainly: Induction of cell cycle arrest in human SMMC7721 cells assessed as accumulation at G2/M phase at 10 uM incubated for 24 hrs by propidium iodide staining based flow cytometry (reference value: 18.4%). The format is functional.
The subject of experiment [19] is CNE-2. Put plainly: Induction of cell cycle arrest in human CNE2 cells assessed as accumulation at G2/M phase at 30 uM incubated for 24 hrs by propidium iodide staining based flow cytometry (reference value: 19.8%). The format is functional.
Experiment [20] relates to CNE-2. Put plainly: Induction of cell cycle arrest in human CNE2 cells assessed as accumulation at S phase at 30 uM incubated for 24 hrs by propidium iodide staining based flow cytometry (reference value: 10.3%). The format is functional.
Experiment [21] concerns CNE-2. Briefly: Induction of apoptosis in human CNE2 cells assessed as early apoptotic cells level at 30 uM incubated for 24 hrs by Annexin V-FITC/PI dual staining based flow cytometry (reference value: 3.56%). Type of experiment: functional. A digest of the protocol: as §1
Experiment [22] relates to CNE-2. Put plainly: Induction of apoptosis in human CNE2 cells assessed as necrotic cells level at 30 uM incubated for 24 hrs by Annexin V-FITC/PI dual staining based flow cytometry (reference value: 3.43%). The format is functional. The procedure, abridged:
as §1

Experiment [23] concerns CNE-2. Briefly: Induction of apoptosis in human CNE2 cells assessed as viable cells level at 30 uM incubated for 24 hrs by Annexin V-FITC/PI dual staining based flow cytometry (reference value: 91.6%). The format is functional. A digest of the protocol: as §1
In experiment [24] the test system is SMMC-7721. Put plainly: Anticancer activity against human SMMC7721 cells assessed as reduction in cell viability incubated for 48 hrs MTT assay. The format is functional, cell-based. Particulars: SMMC-7721, 48 h. The procedure, abridged: as §2

A word on the IC50: it is the concentration at which inhibition is half-maximal. Consider `COc1cc(Cn2cccc2/C=C2\CC[C@@H]3[C@H]4CCCN5CCC[C@@H](CN3C2=O)[C@@H]45)cc(OC)c1`, for which the Activity in experiment [1] was determined as 25.1%; in experiment [2], 24.1%; in experiment [3], 2.43%; in experiment [4] it was 33.1%; in experiment [5] it was 17%; in experiment [6] it was 3.93%. For the same molecule, the Activity in experiment [7] is reported as 2.58%; in experiment [8], 89.4%; in [9], 32.8%; in [10] it was 4.35%; in [11], 85.5%; in experiment [12], 7.92%. Moreover, the Activity is 8.79% in experiment [13]; “Dose-dependent effect” in experiment [14]; 46.3% in experiment [16]; 63% in experiment [17]; 78.9% in experiment [18]; 81.1% in [19]. The Activity in experiment [20] is given as 4.8%; in [21] it was 34.6%; in experiment [22], 6.5%; in experiment [23] it was 43%. Moreover, the IC50 is 3.55 µM in experiment [15] and 4.65 µM in experiment [24].

(Values after ChEMBL document CHEMBL4184236, “Design, synthesis and biological evaluation of matrine derivatives as potential anticancer agents” (Bioorg Med Chem Lett, 2018).)
